# Measurements collected from several papers.
# Read-out: cell growth or viability
SMILES,cell line,test,setting,IC50 [nM]
O=C(Nc1ccccc1)c1cc(-c2ccccc2)nc2ccc(-c3ccccc3)cc12,MIA PaCa-2,MTT,48 h,> 50000
Nc1ccc(/C=C/C(=O)N2CCc3c(oc4c(-c5ccc(F)cc5)cc(-c5ccc(C(=O)N6CCOCC6)nn5)cc34)C2)cn1,MIA PaCa-2,CCK-8,72 h,460
C[C@H](CCC(=O)O)[C@H]1CC[C@H]2[C@@H]3CC[C@@H]4C[C@H](O)CC[C@]4(C)[C@H]3CC[C@]12C,LNCaP,MTT,72 h,66000
CCNCCCn1c2c(c3cc(OC)c(OC)cc3c1=O)C(=O)c1cc3c(nc1-2)OCO3,MOLT-4,MTS,72 h,13
C=C(F)C(=O)N1CCN(c2nc(OC[C@@H]3CCCN3C)nc3c2CCN(c2cccc4cccc(Cl)c24)C3)C[C@@H]1CC#N,SW837,ATP luminescence,,86.2
CN1CCC(NC(=O)c2ccc(-c3cc(-c4ccsc4)c4oc5c(c4c3)CCN(C(=O)/C=C/c3ccc(N)nc3)C5)nn2)C(F)(F)C1 (stereo not shown),MIA PaCa-2,CCK-8,72 h,650
COc1ccc(-c2cc(C(=O)Nc3ccccc3)c3cc(-c4ccccc4)ccc3n2)cc1,MIA PaCa-2,MTT,48 h,48300
Nc1ccc(/C=C/C(=O)N2CCc3c(oc4c(-c5ccc(F)cc5)cc(-c5ccc(C(=O)N6CCC(F)(F)CC6)cc5F)cc34)C2)cn1,MIA PaCa-2,CCK-8,72 h,2660
COc1ccc(F)cc1-c1ccc2nc(-c3ccccc3)cc(C(=O)Nc3ccccc3)c2c1,MIA PaCa-2,MTT,48 h,> 50000
COc1cc2c3c(n(CCCNC(C)C)c(=O)c2cc1OC)-c1nc2c(cc1C3=O)OCO2,KMS-27,MTS,72 h,206
COc1cc([C@@H]2c3cc4c(cc3[C@@H](O[C@@H]3O[C@@H]5CO[C@@H](C)O[C@H]5[C@H](O)[C@H]3O)[C@H]3COC(=O)[C@H]23)OCO4)cc(OC)c1O,T47D,MTT,48 h,79000
COc1ccc(-c2cc(C(=O)Nc3ccccc3)c3cc(-c4cc(F)ccc4OC)ccc3n2)cc1,MIA PaCa-2,MTT,48 h,> 50000
COc1cc2c3c(n(CCCN4CCOCC4)c(=O)c2cc1OC)-c1nc2c(cc1C3=O)OCO2,KMS-27,MTS,72 h,530
COc1ccc(-c2cc(C(=O)Nc3ccccc3)c3cc(-c4cccs4)ccc3n2)cc1,MIA PaCa-2,MTT,48 h,> 50000
COc1cc2c3c(n(CCCNCCO)c(=O)c2cc1OC)-c1nc2c(cc1C3=O)OCO2,KMS-27,MTS,72 h,141
COc1cccc2c1C(=O)c1c(O)c3c(c(O)c1C2=O)C[C@@](O)(C(=O)CO)C[C@@H]3O[C@H]1C[C@H](N)[C@H](O)[C@H](C)O1,MIA PaCa-2,MTT,48 h,25300
Cc1sc2c(c1C)C(c1ccc(Cl)cc1)=N[C@@H](CC(=O)NCCCCCCCCNC(=O)COc1cccc3c1C(=O)N(C1CCC(=O)NC1=O)C3=O)c1nnc(C)n1-2 (stereo partly shown),MOLT-4,ATP luminescence,,23
COc1cc2c3c(n(CCCn4ccnc4)c(=O)c2cc1OC)-c1nc2c(cc1C3=O)OCO2,KMS-27,MTS,72 h,238
C=CC(=O)N1CCN(c2nc(=O)n(-c3c(C)ccnc3C(C)C)c3nc(-c4c(O)cccc4F)c(F)cc23)[C@@H](C)C1,MIA PaCa-2,ATP luminescence,,23.5
